In ChEMBL document CHEMBL4414601 (J Med Chem, 2019):

How the values were obtained:
[1] = biological target: T1, Nuclear receptor subfamily 1 group I member 2 (Homo sapiens, UniProt O75469); assay: Agonist activity at human PXR
T1 sequence (O75469 whole entry): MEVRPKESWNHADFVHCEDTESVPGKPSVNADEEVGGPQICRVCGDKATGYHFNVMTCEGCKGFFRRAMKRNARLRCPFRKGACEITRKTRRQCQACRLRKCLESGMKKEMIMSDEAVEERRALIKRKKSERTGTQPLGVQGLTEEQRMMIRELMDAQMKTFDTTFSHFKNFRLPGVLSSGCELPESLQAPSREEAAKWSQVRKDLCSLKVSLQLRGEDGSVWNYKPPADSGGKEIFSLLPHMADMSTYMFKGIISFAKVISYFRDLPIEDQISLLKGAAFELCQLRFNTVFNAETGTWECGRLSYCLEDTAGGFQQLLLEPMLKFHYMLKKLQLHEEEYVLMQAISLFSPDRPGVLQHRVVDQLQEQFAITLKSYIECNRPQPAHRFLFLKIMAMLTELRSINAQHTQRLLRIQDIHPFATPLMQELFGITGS

Casein kinase I = biological target: T2, Casein kinase I (Plasmodium falciparum (isolate 3D7), UniProt Q8IHZ9); assay: Binding affinity to CK1 in Plasmodium falciparum 3D7 blood stage extract incubated for 1 hr by kinobeads based pull down assay; details: read-out: Kd(app)
T2 sequence (Q8IHZ9 whole entry): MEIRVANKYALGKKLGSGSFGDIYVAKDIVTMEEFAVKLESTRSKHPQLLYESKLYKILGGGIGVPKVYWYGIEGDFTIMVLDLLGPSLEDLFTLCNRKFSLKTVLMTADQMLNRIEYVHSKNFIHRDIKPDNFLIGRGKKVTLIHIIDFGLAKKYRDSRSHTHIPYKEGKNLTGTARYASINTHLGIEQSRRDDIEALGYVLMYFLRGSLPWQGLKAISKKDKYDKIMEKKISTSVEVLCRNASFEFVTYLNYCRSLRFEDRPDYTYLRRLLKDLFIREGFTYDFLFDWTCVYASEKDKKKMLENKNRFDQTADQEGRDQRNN
How it was run: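 Chemoproteomic competition binding: Sepharose beads derivatized at 1 mM with the immobilized ligand (kinobeads prepared likewise). Free compound competed at six concentrations, 0.08–20 μM. Proteins were SP3-digested, TMT 10-plex labelled and quantified by LC-MS/MS on an Orbitrap. IC50 from the competition curve; apparent Kd corrected for protein depletion by the beads. Two independent experiments.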

[2] = Lipophilicity, LogD of compound by reverse phase HPLC analysis
[3] = Clearance in mouse liver microsomes at 0.5 uM measured up to 45 mins in presence of NADPH by HPLC-MS/MS analysis; format: ADME, Microsome
[4] = Permeability of compound by PAMPA
[5] = Binding affinity to GSK3 in Plasmodium falciparum 3D7 blood stage extract incubated for 1 hr by kinobeads based pull down assay; details: read-out: Kd(app)
How it was run: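 The free compound competed over six concentrations from 0.08 to 20 μM. Proteins were digested by a modified SP3 protocol, labelled with TMT 10-plex and quantified by LC-MS/MS. Apparent Kd was derived from IC50 corrected for bead depletion. Two independent experiments were run.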

[6] = biological target: Beta-2 adrenergic receptor (Homo sapiens, UniProt P07550); assay: Agonist activity at human beta2 adrenoceptor
Acetylcholinesterase = Acetylcholinesterase (Homo sapiens, UniProt P22303); assay: Inhibition of AChE (unknown origin)
Plasmodium falciparum [7] = assay: Antiplasmodial activity against […] of Plasmodium falciparum NF54 assessed as reduction in male gametocytes activation preincubated for 48 hrs followed by gametocytes activation and measured after 24 hrs by fluorescence based automated inverted microscopic analysis; format: functional, organism-based
How it was run: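 Gametocyte activation was triggered by reduced temperature and ookinete medium containing xanthurenic acid. Male exflagellation centres were detected from a 10-frame video, scoring pixel changes caused by flagellar movement shifting surrounding cells.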

Plasmodium falciparum [8] = assay: (§1) Antiplasmodial activity against Plasmodium falciparum 3D7A asexual erythrocytic stage assessed as reduction in [3H]hypoxanthine incorporation preincubated for 48 hrs followed by [3H]hypoxanthine addition and measured after 24 hrs by microbeta scintillation counting method; format: functional, organism-based
Plasmodium falciparum [9] = assay: as §1, with “3D7A harboring with PKG T618Q mutant” for “3D7A”, “72” for “48”; format: functional, organism-based
[10] = biological target: T3, Aryl hydrocarbon receptor (Homo sapiens, UniProt P35869); assay: Agonist activity at human aryl hydrocarbon receptor
T3 sequence (P35869 whole entry): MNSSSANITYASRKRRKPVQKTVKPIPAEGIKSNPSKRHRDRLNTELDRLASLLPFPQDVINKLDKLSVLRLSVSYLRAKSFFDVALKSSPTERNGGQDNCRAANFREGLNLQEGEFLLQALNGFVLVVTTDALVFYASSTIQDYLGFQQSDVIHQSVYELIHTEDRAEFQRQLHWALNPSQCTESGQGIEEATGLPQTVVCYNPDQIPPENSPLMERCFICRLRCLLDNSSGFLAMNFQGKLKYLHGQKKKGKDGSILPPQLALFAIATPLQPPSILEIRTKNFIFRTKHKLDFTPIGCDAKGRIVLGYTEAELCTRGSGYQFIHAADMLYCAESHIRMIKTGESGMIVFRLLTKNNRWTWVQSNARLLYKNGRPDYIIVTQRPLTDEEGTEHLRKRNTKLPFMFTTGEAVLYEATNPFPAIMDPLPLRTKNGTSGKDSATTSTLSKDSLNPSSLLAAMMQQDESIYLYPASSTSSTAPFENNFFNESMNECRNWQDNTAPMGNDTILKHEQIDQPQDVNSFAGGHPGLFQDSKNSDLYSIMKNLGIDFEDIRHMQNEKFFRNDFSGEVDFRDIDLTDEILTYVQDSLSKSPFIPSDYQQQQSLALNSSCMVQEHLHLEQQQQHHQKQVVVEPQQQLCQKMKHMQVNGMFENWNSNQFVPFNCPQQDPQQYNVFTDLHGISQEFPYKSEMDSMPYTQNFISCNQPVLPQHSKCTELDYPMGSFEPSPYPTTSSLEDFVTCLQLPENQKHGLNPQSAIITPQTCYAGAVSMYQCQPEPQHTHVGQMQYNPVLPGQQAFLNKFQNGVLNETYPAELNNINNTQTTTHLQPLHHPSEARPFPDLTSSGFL

[11] = biological target: Calcium-dependent protein kinase 1 (Plasmodium falciparum, UniProt P62344); assay: Binding affinity to CDPK1 in Plasmodium falciparum 3D7 blood stage extract incubated for 1 hr by kinobeads based pull down assay; details: read-out: Kd(app)
How it was run: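 Chemoproteomic competition used kinobeads or Sepharose beads derivatized with ligand at 1 mM. Free compound was tested at six concentrations between 0.08 and 20 μM, in two independent experiments. Proteins were SP3-digested, TMT 10-plex labelled and measured by LC-MS/MS. IC50s came from competition curves, and apparent Kd was corrected for protein depletion by the beads.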

[12] = Clearance in rat liver microsomes at 0.5 uM measured up to 45 mins in presence of NADPH by HPLC-MS/MS analysis; format: ADME, Microsome
[13] = biological target: Voltage-gated potassium channel, IKs; KCNQ1(Kv7.1)/KCNE1(MinK) (Homo sapiens, UniProt P15382+P51787); assay: Inhibition of human KCNQ1/KCNE1
[14] = Clearance in human liver microsomes at 0.5 uM measured up to 45 mins in presence of NADPH by HPLC-MS/MS analysis; format: ADME, Microsome

Sequence of Voltage-gated potassium channel, IKs; KCNQ1(Kv7.1)/KCNE1(MinK) (P51787 whole entry): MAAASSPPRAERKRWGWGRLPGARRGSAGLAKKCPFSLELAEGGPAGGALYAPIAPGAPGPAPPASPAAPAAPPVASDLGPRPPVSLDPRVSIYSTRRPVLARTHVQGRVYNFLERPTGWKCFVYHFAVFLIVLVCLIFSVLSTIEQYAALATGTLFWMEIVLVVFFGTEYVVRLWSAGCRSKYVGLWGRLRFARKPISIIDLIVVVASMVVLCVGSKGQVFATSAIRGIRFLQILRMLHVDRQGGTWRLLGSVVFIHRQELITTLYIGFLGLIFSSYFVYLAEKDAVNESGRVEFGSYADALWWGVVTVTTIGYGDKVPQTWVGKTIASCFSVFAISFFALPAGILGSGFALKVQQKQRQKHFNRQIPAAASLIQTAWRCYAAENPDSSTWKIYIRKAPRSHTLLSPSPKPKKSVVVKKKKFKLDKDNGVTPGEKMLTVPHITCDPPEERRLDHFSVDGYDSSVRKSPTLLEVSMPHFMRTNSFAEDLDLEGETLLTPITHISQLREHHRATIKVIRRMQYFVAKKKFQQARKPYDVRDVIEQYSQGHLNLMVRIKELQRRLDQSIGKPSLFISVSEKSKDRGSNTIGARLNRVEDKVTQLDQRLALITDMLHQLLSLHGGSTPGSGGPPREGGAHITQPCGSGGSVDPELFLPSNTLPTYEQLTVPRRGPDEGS
Sequence of Beta-2 adrenergic receptor (P07550 whole entry): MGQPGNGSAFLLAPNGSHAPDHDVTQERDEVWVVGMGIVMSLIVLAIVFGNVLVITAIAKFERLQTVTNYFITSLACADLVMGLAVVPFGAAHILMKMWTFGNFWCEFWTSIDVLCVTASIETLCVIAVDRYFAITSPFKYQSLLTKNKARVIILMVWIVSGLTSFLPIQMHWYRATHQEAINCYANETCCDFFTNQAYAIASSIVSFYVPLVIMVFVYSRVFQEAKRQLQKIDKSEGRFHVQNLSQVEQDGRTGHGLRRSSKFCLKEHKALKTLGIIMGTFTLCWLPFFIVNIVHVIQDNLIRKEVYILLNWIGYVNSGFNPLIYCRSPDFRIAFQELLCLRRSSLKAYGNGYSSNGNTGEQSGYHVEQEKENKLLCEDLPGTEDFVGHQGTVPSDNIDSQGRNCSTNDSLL
Sequence of Calcium-dependent protein kinase 1 (P62344 whole entry): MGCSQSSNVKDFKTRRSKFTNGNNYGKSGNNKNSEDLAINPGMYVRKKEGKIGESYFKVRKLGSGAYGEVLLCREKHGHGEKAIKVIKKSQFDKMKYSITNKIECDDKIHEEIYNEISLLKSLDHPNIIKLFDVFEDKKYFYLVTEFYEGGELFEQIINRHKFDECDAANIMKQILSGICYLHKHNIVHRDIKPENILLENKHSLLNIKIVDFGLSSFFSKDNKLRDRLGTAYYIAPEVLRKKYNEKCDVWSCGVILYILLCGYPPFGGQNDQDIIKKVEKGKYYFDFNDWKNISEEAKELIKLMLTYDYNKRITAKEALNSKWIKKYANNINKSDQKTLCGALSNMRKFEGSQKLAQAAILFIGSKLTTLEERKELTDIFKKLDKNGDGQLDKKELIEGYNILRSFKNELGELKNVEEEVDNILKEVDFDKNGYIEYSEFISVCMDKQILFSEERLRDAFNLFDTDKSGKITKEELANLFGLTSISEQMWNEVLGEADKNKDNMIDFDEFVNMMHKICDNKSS
Sequence of Acetylcholinesterase (P22303 whole entry): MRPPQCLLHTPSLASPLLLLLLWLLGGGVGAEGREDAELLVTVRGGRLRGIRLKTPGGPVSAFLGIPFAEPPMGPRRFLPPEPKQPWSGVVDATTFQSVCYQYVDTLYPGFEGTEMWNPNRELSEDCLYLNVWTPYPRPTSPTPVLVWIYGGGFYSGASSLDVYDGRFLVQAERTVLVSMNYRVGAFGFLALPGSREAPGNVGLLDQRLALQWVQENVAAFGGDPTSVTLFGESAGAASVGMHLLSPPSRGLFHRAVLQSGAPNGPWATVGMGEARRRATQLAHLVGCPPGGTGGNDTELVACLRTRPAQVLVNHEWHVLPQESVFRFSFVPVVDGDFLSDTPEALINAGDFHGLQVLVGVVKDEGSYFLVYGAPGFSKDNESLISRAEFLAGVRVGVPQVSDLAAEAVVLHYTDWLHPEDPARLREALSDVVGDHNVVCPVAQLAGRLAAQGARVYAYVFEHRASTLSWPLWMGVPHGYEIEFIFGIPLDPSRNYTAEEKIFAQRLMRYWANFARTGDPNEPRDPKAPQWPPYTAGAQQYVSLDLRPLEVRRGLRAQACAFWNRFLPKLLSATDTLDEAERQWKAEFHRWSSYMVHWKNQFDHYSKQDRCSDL

SMILES: Cc1cc(Nc2nccc(-c3sc(C4CCNCC4)nc3-c3ccc(F)cc3)n2)ccn1
- EC50 [1]: > 50 µM
- Kd (Casein kinase I): 0.15 µM
- chromatographic logD [2]: 2.54
- CLH [3]: 1.62 mL/min/g
- Papp [4]: 21 ×10⁻⁶ cm/s
- Kd [5]: 0.09 µM
- EC50 [6]: > 100 µM
- IC50 (Acetylcholinesterase): 0.4 µM
- EC50 (Plasmodium falciparum [7]): 0.3 µM
- EC50 (Plasmodium falciparum [8]): 0.13 µM
- EC50 (Plasmodium falciparum [9]): 0.12 µM
- EC50 [10]: > 50 µM
- Kd [11]: 0.05 µM
- CLH [12]: 0.87 mL/min/g
- IC50 [13]: > 25 µM
- CLH [14]: 0.96 mL/min/g
